Test results published in ChEMBL document CHEMBL1909580, “Branched-chain C-cyano pyranonucleosides: synthesis of 3'-C-cyano & 3'-C-cyano-3'-deoxy pyrimidine pyranonucleosides as novel cytotoxic agents” (Eur J Med Chem, 2011).
Activity calls are given as the source filed them. No cut-off for these calls is given here.

Key:
[1] = system: HeLa; assay: Cytostatic activity against human HeLa cells; assay type: functional, cell-based
How it was run: (§1)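 Cell proliferation was measured with the test agents present. IC50 is the concentration giving 50% inhibition of proliferation, given as the mean ± S.D. of 2–3 independent experiments.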

[2] = system: CCRF-CEM; assay: Cytostatic activity against human CEM cells; assay type: functional, cell-based
How it was run: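 Uninfected CEM cells were run in parallel with the HIV assay for 4 days at 37 °C. IC50 is the concentration inhibiting cell proliferation by 50%, given as the mean ± S.D. of 2–3 independent experiments.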

[3] = system: L1210; assay: Cytostatic activity against mouse L1210 cells; assay type: functional, cell-based; how it was run: as §1
[4] = system: Human alphaherpesvirus 2; assay: Antiviral activity against HSV2 infected in human HEL cells assessed as inhibition of virus-induced cytopathicity at 100 uM; assay type: functional, organism-based
How it was run: (§2)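 Confluent cell monolayers in microtiter plates were inoculated with 100 CCID50 of virus in the presence of varying test concentrations. 1 CCID50 is the virus dose infecting 50% of cultures. Cytopathicity was scored once it was complete in untreated virus-infected controls.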

[5] = system: Human immunodeficiency virus 1; assay: Antiviral activity against HIV1 3B infected in CEM cells assessed as inhibition of virus-induced cytopathicity at 100 uM; assay type: functional, organism-based; conditions: CCRF-CEM
How it was run: (§3)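 Virus stocks were titrated in CEM cells as CCID50. CEM cells at ~3 × 10^5 cells/ml were infected with ~100 CCID50 and immediately added to wells holding various test concentrations. After 4 days at 37 °C, giant cell formation was scored microscopically.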

[6] = system: Felid alphaherpesvirus 1; assay: Antiviral activity against Feline herpesvirus infected in […] cells assessed as inhibition of virus-induced cytopathicity at 100 uM; assay type: functional, organism-based
[7] = system: Influenza A virus; assay: Antiviral activity against influenza A virus H3N2 infected in MDCK cells assessed as inhibition of virus-induced cytopathicity at 100 uM; assay type: functional, organism-based
How it was run: (§4)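 Confluent cell monolayers were infected with 100 CCID50 of virus (1 CCID50 infects 50% of cultures) in the presence of varying concentrations of test compound. Virus-induced cytopathicity was scored once it was complete in the untreated infected controls.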

[8] = system: Punta Toro virus; assay: Antiviral activity against Punta Toro virus infected in african green monkey Vero cells assessed as inhibition of virus-induced cytopathicity at 100 uM; assay type: functional, organism-based; how it was run: as §2
[9] = system: Human alphaherpesvirus 1; assay: Antiviral activity against HSV1 infected in human HEL cells assessed as inhibition of virus-induced cytopathicity at 100 uM; assay type: functional, organism-based; how it was run: as §2
[10] = system: Coxsackievirus B4; assay: Antiviral activity against Coxsackievirus B4 infected in human HeLa cells assessed as inhibition of virus-induced cytopathicity at 100 uM; assay type: functional, organism-based; how it was run: as §2
[11] = system: Human respirovirus 3; assay: Antiviral activity against Parainfluenza 3 virus infected in african green monkey Vero cells assessed as inhibition of virus-induced cytopathicity at 100 uM; assay type: functional, organism-based; how it was run: as §2
[12] = system: Respiratory syncytial virus; assay: Antiviral activity against RSV infected in human HeLa cells assessed as inhibition of virus-induced cytopathicity at 100 uM; assay type: functional, organism-based; how it was run: as §2
[13] = system: Vesicular stomatitis virus; assay: Antiviral activity against VSV infected in human HeLa cells assessed as inhibition of virus-induced cytopathicity at 100 uM; assay type: functional, organism-based; how it was run: as §4
[14] = system: Influenza A virus; assay: Antiviral activity against influenza A virus H1N1 infected in MDCK cells assessed as inhibition of virus-induced cytopathicity at 100 uM; assay type: functional, organism-based; how it was run: as §4
[15] = system: Feline coronavirus; assay: Antiviral activity against Feline coronavirus infected in feline CRFK cells assessed as inhibition of virus-induced cytopathicity at 100 uM; assay type: functional, organism-based; how it was run: as §2
[16] = system: Human immunodeficiency virus 2; assay: Antiviral activity against HIV-2 ROD infected in CEM cells assessed as inhibition of virus-induced cytopathicity at 100 uM; assay type: functional, organism-based; conditions: ISOLATE ROD, CCRF-CEM; how it was run: as §3
[17] = system: Vesicular stomatitis virus; assay: Antiviral activity against VSV infected in human HEL cells assessed as inhibition of virus-induced cytopathicity at 100 uM; assay type: functional, organism-based; how it was run: as §4
[18] = system: Coxsackievirus B4; assay: Antiviral activity against Coxsackievirus B4 infected in african green monkey Vero cells assessed as inhibition of virus-induced cytopathicity at 100 uM; assay type: functional, organism-based; how it was run: as §2
[19] = system: Influenza B virus; assay: Antiviral activity against influenza B virus infected in MDCK cells assessed as inhibition of virus-induced cytopathicity at 100 uM; assay type: functional, organism-based; how it was run: as §4
[20] = system: Mammalian orthoreovirus 1; assay: Antiviral activity against Reovirus1 infected in african green monkey Vero cells assessed as inhibition of virus-induced cytopathicity at 100 uM; assay type: functional, organism-based; how it was run: as §2
[21] = system: Vaccinia virus; assay: Antiviral activity against Vaccinia virus infected in human HEL cells assessed as inhibition of virus-induced cytopathicity at 100 uM; assay type: functional, organism-based; conditions: Orthopoxvirus vaccinia; how it was run: as §4

Row | SMILES | IC50 [1] [µM] | IC50 [2] [µM] | IC50 [3] [µM] | inhibition [4] | inhibition [5] | inhibition [6] | inhibition [7] | inhibition [8] | inhibition [9] | inhibition [10] | inhibition [11] | inhibition [12] | inhibition [13] | inhibition [14] | inhibition [15] | inhibition [16] | inhibition [17] | inhibition [18] | inhibition [19] | inhibition [20] | other results
1 | O=c1[nH]cc(F)c(=O)[nH]1 [FLUOROURACIL] | 0.54 | 18 | 0.49 | – | – | – | – | – | – | – | – | – | – | – | – | – | – | – | – | – | –
2 | N#C[C@]1(O)[C@H](O)[C@@H](CO)O[C@@H](n2ccc(N)nc2=O)[C@@H]1O | 377 | > 500 | 147 | inactive | inactive | inactive | inactive | inactive | inactive | inactive | inactive | inactive | inactive | inactive | inactive | inactive | inactive | inactive | inactive | inactive | inhibition [21]: inactive
3 | N#C[C@]1(O)[C@H](O)[C@@H](CO)O[C@@H](n2cc(F)c(O)nc2=O)[C@@H]1O | 4.5 | 32 | 1.9 | inactive | inactive | inactive | inactive | inactive | inactive | inactive | inactive | inactive | inactive | inactive | inactive | inactive | inactive | inactive | inactive | inactive | inhibition [21]: inactive
4 | N#C[C@H]1[C@@H](O)[C@H](n2ccc(N)nc2=O)O[C@H](CO)[C@H]1O | > 750 | > 750 | > 750 | inactive | inactive | inactive | inactive | inactive | inactive | inactive | inactive | inactive | inactive | inactive | inactive | inactive | inactive | inactive | inactive | inactive | inhibition [21]: inactive
5 | Cc1cn([C@@H]2O[C@H](CO)[C@@H](O)[C@@](O)(C#N)[C@H]2O)c(=O)nc1O | > 500 | > 500 | 539 | inactive | inactive | inactive | inactive | inactive | inactive | inactive | inactive | inactive | inactive | inactive | inactive | inactive | inactive | inactive | inactive | inactive | inhibition [21]: inactive
6 | N#C[C@]1(O)[C@H](O)[C@@H](CO)O[C@@H](n2ccc(O)nc2=O)[C@@H]1O | > 500 | > 500 | 417 | inactive | inactive | inactive | inactive | inactive | inactive | inactive | inactive | inactive | inactive | inactive | inactive | inactive | inactive | inactive | inactive | inactive | inhibition [21]: inactive
7 | N#C[C@H]1[C@@H](O)[C@H](n2cc(F)c(O)nc2=O)O[C@H](CO)[C@H]1O | 819 | > 500 | 550 | inactive | inactive | inactive | inactive | inactive | inactive | inactive | inactive | inactive | inactive | inactive | inactive | inactive | inactive | inactive | inactive | inactive | inhibition [21]: inactive
8 | N#C[C@H]1[C@@H](O)[C@H](n2ccc(O)nc2=O)O[C@H](CO)[C@H]1O | 811 | > 500 | > 500 | inactive | inactive | inactive | inactive | inactive | inactive | inactive | inactive | inactive | inactive | inactive | inactive | inactive | inactive | inactive | inactive | inactive | inhibition [21]: inactive
9 | Cc1cn([C@@H]2O[C@H](CO)[C@@H](O)[C@@H](C#N)[C@H]2O)c(=O)nc1O | > 750 | > 750 | > 750 | inactive | inactive | inactive | inactive | inactive | inactive | inactive | inactive | inactive | inactive | inactive | inactive | inactive | inactive | inactive | inactive | inactive | inhibition [21]: inactive
